Results as given in publication PMC9017786 (Peptide science (Hoboken, N.J.), 2020).

Experiment: Transmission electron microscopy of the peptide assemblies
Type: physicochemical
Details: TEM; after ALP 1 U/mL, 1.0 wt% in PBS buffer pH 7.4, 24 hours, 37 °C
Method in brief: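 Phosphopeptide (1.0 wt% total, pH 7.4 PBS) was dephosphorylated with alkaline phosphatase (1 U/mL) for 24 h at 37 °C. Samples went onto 400 mesh copper grids coated with continuous carbon film (~35 nm), were stained with uranyl acetate and air-dried, then imaged by TEM. Nanofiber width was measured from the images.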

With Nap-wwy [compound 1] the “Diameter (width) of the nanofibers” value was 7 ± 2 nm.
